Experimental data from ChEMBL document CHEMBL4715736, “Identification of anticancer agents based on the thieno[2,3-b]pyridine and 1H-pyrazole molecular scaffolds” (2016).

Tests used:
Format in all cases: functional
[1] = tested on: HT-29; assay: Growth inhibition of human HT-29 cells assessed as cell growth at 0.01 uM incubated for 48 hrs by sulforhodamine B assay relative to control; conditions: read-out: Activity
[2] = tested on: DU-145; assay: Growth inhibition of human DU-145 cells assessed as cell growth at 0.01 uM incubated for 48 hrs by sulforhodamine B assay relative to control; conditions: read-out: Activity
Outline: (§1)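 NCI Developmental Therapeutics Program NCI60 panel. Compounds that were active in the 10 µM one-dose screen went on to dose–response testing. Growth at each concentration is expressed relative to untreated control (100%). GI50 (concentration giving 50% of maximal inhibition of proliferation) and TGI (concentration giving total growth inhibition) were derived from the curves.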

[3] = tested on: MDA-MB-231; assay: Growth inhibition of human MDA-MB-231 cells assessed as cell growth at 0.01 uM incubated for 48 hrs by sulforhodamine B assay relative to control; conditions: read-out: Activity
[4] = tested on: NCI-H522; assay: Growth inhibition of human NCI-H522 cells assessed as cell growth at 0.1 uM incubated for 48 hrs by sulforhodamine B assay relative to control; conditions: read-out: Activity
[5] = tested on: CAKI-1; assay: Growth inhibition of human CAKI-1 cells assessed as cell growth at 0.1 uM incubated for 48 hrs by sulforhodamine B assay relative to control; conditions: read-out: Activity; outline: as §1
[6] = tested on: SN12C; assay: Growth inhibition of human SN12C cells assessed as cell growth at 0.1 uM incubated for 48 hrs by sulforhodamine B assay relative to control; conditions: read-out: Activity
[7] = tested on: TK-10; assay: Growth inhibition of human TK-10 cells assessed as cell growth at 0.1 uM incubated for 48 hrs by sulforhodamine B assay relative to control; conditions: read-out: Activity
[8] = tested on: UO-31; assay: Growth inhibition of human UO-31 cells assessed as cell growth at 0.1 uM incubated for 48 hrs by sulforhodamine B assay relative to control; conditions: read-out: Activity
[9] = tested on: DU-145; assay: Growth inhibition of human DU-145 cells assessed as cell growth at 0.1 uM incubated for 48 hrs by sulforhodamine B assay relative to control; conditions: read-out: Activity; outline: as §1
[10] = tested on: MDA-MB-231; assay: Growth inhibition of human MDA-MB-231 cells assessed as cell growth at 0.1 uM incubated for 48 hrs by sulforhodamine B assay relative to control; conditions: read-out: Activity
[11] = tested on: SR; assay: Growth inhibition of human SR cells assessed as cell growth at 1 uM incubated for 48 hrs by sulforhodamine B assay relative to control; conditions: read-out: Activity
[12] = tested on: HOP-92; assay: Growth inhibition of human HOP-92 cells assessed as cell growth at 1 uM incubated for 48 hrs by sulforhodamine B assay relative to control; conditions: read-out: Activity
[13] = tested on: Malme-3M; assay: Growth inhibition of human Malme-3M cells assessed as cell growth at 1 uM incubated for 48 hrs by sulforhodamine B assay relative to control; conditions: read-out: Activity
[14] = tested on: UACC-257; assay: Growth inhibition of human UACC-257 cells assessed as cell growth at 1 uM incubated for 48 hrs by sulforhodamine B assay relative to control; conditions: read-out: Activity
[15] = tested on: OVCAR-4; assay: Growth inhibition of human OVCAR-4 cells assessed as cell growth at 1 uM incubated for 48 hrs by sulforhodamine B assay relative to control; conditions: read-out: Activity
[16] = tested on: BT-549; assay: Growth inhibition of human BT-549 cells assessed as cell growth at 1 uM incubated for 48 hrs by sulforhodamine B assay relative to control; conditions: read-out: Activity
[17] = tested on: NCI-H522; assay: Growth inhibition of human NCI-H522 cells assessed as cell growth at 100 uM incubated for 48 hrs by sulforhodamine B assay relative to control; conditions: read-out: Activity
[18] = tested on: SNB-19; assay: Growth inhibition of human SNB-19 cells assessed as cell growth at 100 uM incubated for 48 hrs by sulforhodamine B assay relative to control; conditions: read-out: Activity
[19] = tested on: Malme-3M; assay: Growth inhibition of human Malme-3M cells assessed as cell growth at 100 uM incubated for 48 hrs by sulforhodamine B assay relative to control; conditions: read-out: Activity
[20] = tested on: MDA-MB-435; assay: Growth inhibition of human MDA-MB-435 cells assessed as cell growth at 100 uM incubated for 48 hrs by sulforhodamine B assay relative to control; conditions: read-out: Activity
[21] = tested on: SK-MEL-28; assay: Growth inhibition of human SK-MEL-28 cells assessed as cell growth at 100 uM incubated for 48 hrs by sulforhodamine B assay relative to control; conditions: read-out: Activity
[22] = tested on: NCI/ADR-RES; assay: Growth inhibition of human NCI/ADR-RES cells assessed as cell growth at 100 uM incubated for 48 hrs by sulforhodamine B assay relative to control; conditions: read-out: Activity
[23] = tested on: BT-549; assay: Growth inhibition of human BT-549 cells assessed as cell growth at 100 uM incubated for 48 hrs by sulforhodamine B assay relative to control; conditions: read-out: Activity
[24] = tested on: CCRF-CEM; assay: Growth inhibition of human CCRF-CEM cells incubated for 48 hrs by sulforhodamine B assay; outline: as §1
[25] = tested on: COLO 205; assay: Growth inhibition of human COLO 205 cells incubated for 48 hrs by sulforhodamine B assay; outline: as §1
[26] = tested on: KM12; assay: Growth inhibition of human KM12 cells incubated for 48 hrs by sulforhodamine B assay
Outline: (§2)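 NCI60 panel at the NCI Developmental Therapeutics Program. Only compounds active in the 10 µM screen went to dose-response testing. GI50, the concentration giving 50% of maximal inhibition of proliferation, and TGI, the concentration giving total growth inhibition, were derived from the dose-response curves.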

[27] = tested on: SK-MEL-28; assay: Growth inhibition of human SK-MEL-28 cells incubated for 48 hrs by sulforhodamine B assay
Outline: (§3)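 NCI DTP 60-line human tumour panel. Dose-response curves were run only for ligands active in the initial 10 µM screen. GI50 (concentration giving 50% of maximal inhibition of proliferation) and TGI (concentration giving total growth inhibition) were derived from these curves.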

[28] = tested on: OVCAR-3; assay: Growth inhibition of human OVCAR-3 cells incubated for 48 hrs by sulforhodamine B assay; conditions: for CC50: read-out: LC50 (the source's name); outline: as §3
[29] = tested on: ACHN; assay: Growth inhibition of human ACHN cells incubated for 48 hrs by sulforhodamine B assay; conditions: for CC50: read-out: LC50 (the source's name); outline: as §1
[30] = tested on: UO-31; assay: Growth inhibition of human UO-31 cells incubated for 48 hrs by sulforhodamine B assay; conditions: for CC50: read-out: LC50 (the source's name); outline: as §3
[31] = tested on: DU-145; assay: Growth inhibition of human DU-145 cells incubated for 48 hrs by sulforhodamine B assay; conditions: for CC50: read-out: LC50 (the source's name); outline: as §1
[32] = tested on: MDA-MB-231; assay: Growth inhibition of human MDA-MB-231 cells incubated for 48 hrs by sulforhodamine B assay; conditions: for CC50: read-out: LC50 (the source's name); outline: as §2
[33] = tested on: NCI-H23; assay: Growth inhibition of human NCI-H23 cells assessed as cell growth at 1 uM incubated for 48 hrs by sulforhodamine B assay relative to control; conditions: read-out: Activity
[34] = tested on: NCI-H23; assay: Growth inhibition of human NCI-H23 cells incubated for 48 hrs by sulforhodamine B assay; outline: as §2

Cc1ccc(NC(=O)c2sc3nc4c(cc3c2N)C(=O)CCC4)cc1C
growth at 0.01 µM [1]: 106%
growth at 0.01 µM [2]: 104%
growth at 0.01 µM [3]: 98%
growth at 0.1 µM [4]: 82%
growth at 0.1 µM [5]: 91%
growth at 0.1 µM [6]: 96%
growth at 0.1 µM [7]: 85%
growth at 0.1 µM [8]: 81%
growth at 0.1 µM [9]: 101%
growth at 0.1 µM [10]: 95%
growth at 1 µM [11]: 25%
growth at 1 µM [12]: 29%
growth at 1 µM [13]: 24%
growth at 1 µM [14]: 50%
growth at 1 µM [15]: 42%
growth at 1 µM [16]: 49%
growth at 100 µM [17]: -13%
growth at 100 µM [18]: 29%
growth at 100 µM [19]: 28%
growth at 100 µM [20]: -46%
growth at 100 µM [21]: 25%
growth at 100 µM [22]: 4%
growth at 100 µM [23]: 42%
GI50 [24]: 334 nM
LC50 [24]: > 100 µM
TGI [24]: ≥ 100 µM
GI50 [25]: 272 nM
LC50 (concentration killing 50% of cells) [25]: ≥ 100 µM
TGI [25]: 11.4 µM
GI50 [26]: 479 nM
LC50 [26]: > 100 µM
TGI [26]: > 100 µM
GI50 [27]: 1510 nM
LC50 [27]: > 100 µM
TGI [27]: > 100 µM
GI50 [28]: 343 nM
TGI [28]: 1400 nM
CC50 [28]: > 100 µM
GI50 [29]: 23.9 nM
TGI [29]: > 100 µM
CC50 [29]: > 100 µM
GI50 [30]: 50.5 nM
TGI [30]: > 100 µM
CC50 [30]: > 100 µM
GI50 [31]: 602 nM
TGI [31]: > 100 µM
CC50 [31]: > 100 µM
GI50 [32]: 1510 nM
TGI [32]: > 100 µM
CC50 [32]: > 100 µM

CCc1cccc(C)c1NC(=O)c1sc2nc3c(cc2c1N)C(=O)CCC3
growth at 0.01 µM [2]: 101%
growth at 0.01 µM [3]: 97%
growth at 0.1 µM [5]: 91%
growth at 0.1 µM [6]: 92%
growth at 0.1 µM [8]: 82%
growth at 0.1 µM [9]: 102%
growth at 0.1 µM [10]: 100%
growth at 1 µM [11]: 17%
growth at 1 µM [12]: 39%
growth at 1 µM [33]: 42%
growth at 1 µM [13]: 31%
growth at 1 µM [14]: 54%
growth at 1 µM [15]: 39%
growth at 100 µM [18]: 34%
growth at 100 µM [19]: -1%
growth at 100 µM [20]: -13%
growth at 100 µM [21]: 11%
growth at 100 µM [22]: 1%
GI50 [24]: 346 nM
LC50 [24]: > 100 µM
TGI [24]: ≥ 100 µM
GI50 [34]: 733 nM
LC50 (50% lethal concentration) [34]: > 100 µM
TGI [34]: > 100 µM
GI50 [25]: 278 nM
GI50 [26]: 413 nM
LC50 [26]: > 100 µM
TGI [26]: > 100 µM
GI50 [27]: 133 nM
LC50 [27]: > 100 µM
TGI [27]: > 100 µM
GI50 [28]: 374 nM
TGI [28]: 2300 nM
CC50 [28]: > 100 µM
GI50 [29]: 795 nM
TGI [29]: > 100 µM
CC50 [29]: > 100 µM
GI50 [30]: 98.2 nM
TGI [30]: ≥ 100 µM
CC50 [30]: > 100 µM
GI50 [31]: 454 nM
TGI [31]: > 100 µM
CC50 [31]: > 100 µM
GI50 [32]: 1040 nM
TGI [32]: > 100 µM
CC50 [32]: > 100 µM
